“Also recorded” adds a separate entry of the source. Blank lines part the entries; values can stand above or below the compound they belong to.
How the values were obtained:
H9c2 cardiomyoblasts = conditions: after 72 h; cited from earlier work
[1] = assay type: binding; conditions: for calcein fluorescence upon addition of chelator: 4 μM chelator (2 equivalents), 2 μM calcein-Fe^3+, PBS pH 7.4
Outline: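 Fe3+-calcein formed by equilibrating 4 μM ferric ammonium citrate with 4 μM calcein in PBS for 4 h. Compounds were freshly made at 100 μM in PBS pH 7.4; for activation, 100 μM prochelator was incubated with 5 mM H2O2 for 12 h. 2 μM Fe3+-calcein plus 4 μM compound or mixture, 2 h, 25 °C; fluorescence at 485/535 nm. Triplicate wells averaged; calcein-only wells = 100%.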

ARPE-19 cells [2] = assay: Cytoprotection against paraquat-induced oxidative damage; assay type: cell-based, human; conditions: 10 mM paraquat, 48 h; for cytoprotection against paraquat-induced cell death: chelators, Figure S5; for cytoprotection against paraquat damage: prochelators
ARPE-19 cells [3] = assay: Cytoprotection against H2O2-induced oxidative damage; assay type: cell-based, human
Outline: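 ARPE-19 cells were grown to confluence (DMEM/F12 1:1, 10% FBS, 37 °C, 5% CO2) and washed with MEM. Cells were pretreated 5 h with prochelators or chelators in MEM, then given 200 μM H2O2 (final) and incubated 19 h more. Viability read by CellTiter-Blue, as % of MEM-only control; H2O2-only as negative control; triplicate, SD.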

[4] = Solubility in aqueous buffers; assay type: physicochemical; conditions: aqueous buffer
[5] = 1H NMR characterization of hydrolytic stability in D2O; assay type: physicochemical
Outline: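 Prochelator stocks (10 mM in DMSO-d6) diluted to 500 μM in D2O with 5% DMSO-d6, or to 200 μM with 2% DMSO-d6 for one analog. Solutions equilibrated 1 h before 1H NMR. Intact prochelator and isoniazid fraction estimated by integrating the hydrazone-compound aromatic peak against the corresponding isoniazid peak.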

[6] = test system: ARPE-19 retinal pigment epithelial cells; assay: Inherent cytotoxicity, CellTiter-Blue viability; assay type: cell-based, human; conditions: 72 h incubation, up to 100 μM
Outline: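 Confluent ARPE-19 cells (DMEM/F12 1:1 with 10% FBS, 37 °C, 5% CO2) were washed three times with MEM. Cells were exposed to prochelators at 5–100 μM final in MEM with up to 1% DMSO for 72 h. Viability measured by CellTiter-Blue; triplicate runs, standard deviation.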

[7] = UV-Vis spectrophotometry of hydrolysis equilibrium in PBS pH 7.4; assay type: physicochemical; conditions: for hydrolysis equilibrium constant K: PBS pH 7.4, equilibrated mixtures at various concentrations; for fold improved hydrolytic stability compared to BSIH: from K values
Outline: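 DMSO stocks were diluted into PBS pH 7.4 (100 μM). Spectra were recorded in 1-cm quartz cuvettes every 1 min over 30 min; 100 μM isoniazid + 100 μM aldehyde fragment served as reference. For K, equilibrated solutions at several initial concentrations were read at 263 and 321 nm, and component concentrations were solved from fitted extinction coefficients. K = [INH][FBA]/[prochelator], averaged across concentrations.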

[8] = comparable solutions (500 μM); cited from earlier work
[9] = cited from earlier work
[10] = same concentration (500 μM); cited from earlier work
[11] = cited from earlier work; remark: listed apart in the source
[12] = pH 7.4, total ligand 10 µM, iron 1 µM; cited from earlier work
[13] = prochelators, 5 h pre-incubation, 200 μM H2O2, viability after 19 h

SMILES: C/C(=N\NC(=O)c1ccncc1)c1ccccc1OCc1ccc(B2OC(C)(C)C(C)(C)O2)cc1 [BHAPI]
TC50 (H9c2 cardiomyoblasts): 37.1 ± 7.7 µM

SMILES: CNC(=S)N/N=C/c1ccccc1O [SMTH, (E)-2-(2-hydroxybenzylidene)-N-methylhydrazine-1-carbothioamide]
calcein fluorescence upon addition of chelator [1]: no effect on the quenched signal
cytoprotection against paraquat-induced cell death (ARPE-19 cells [2]): failed to protect cells
cytoprotection from peroxide damage (ARPE-19 cells [3]; chelators, H2O2-stressed cells, Figure S4): no protective effect

SMILES: CNC(=S)N/N=C/c1ccccc1B1OC(C)(C)C(C)(C)O1 [BSMTH, (E)-N-methyl-2-(2-(4,4,5,5-tetramethyl-1,3,2-dioxaborolan-2-yl)benzylidene)hydrazine-1-carbothioamide]
cytoprotection against paraquat damage (ARPE-19 cells [2]): lack of cytoprotection
cytoprotection from peroxide damage (ARPE-19 cells [3]; [13]): lack of cytoprotection; also recorded: ineffective

solubility [4]: ≤ 50 µM
SMILES: COc1ccc(/C=N/NC(=O)c2ccncc2)c(O)c1 [(m-OMe)SIH]

SMILES: COc1ccc(O)c(/C=N/NC(=O)c2ccncc2)c1 [(p-OMe)SIH, (E)-N’-(2-hydroxy-5-methoxybenzylidene)isonicotinohydrazide]
calcein fluorescence upon addition of chelator [1]: more than 90%
cytoprotection against paraquat-induced cell death (ARPE-19 cells [2]): ~ 40%

SMILES: CC1(C)OB(c2cc3c(cc2/C=N/NC(=O)c2ccncc2)OCO3)OC1(C)C [(MD)BSIH, (E)-N’-((6-(4,4,5,5-tetramethyl-1,3,2-dioxaborolan-2-yl)benzo[d][1,3]dioxol-5-yl)methylene)isonicotinohydrazide]
increase in chelator released compared to BSIH ([1]; after H2O2 activation): 50%
cytoprotection against paraquat damage (ARPE-19 cells [2]): dose-dependent recovery of cell viability
concentration effective for cytoprotection (ARPE-19 cells [3]; [13]): 25 µM
hydrolysis fragments in the equilibrated solution ([5]; 200 μM in D2O, 2% DMSO-d6): 20%
cytotoxicity [6]: non-toxic
hydrolysis equilibrium constant K, fold lower than parent BSIH [7]: ~ 2 fold
hydrolysis equilibrium constant K [7]: (8.0 ± 0.6) × 10^−6 M
fold improved hydrolytic stability compared to BSIH [7]: 1.9 fold

SMILES: CC1(C)OB(c2ccccc2/C=N/NC(=O)c2ccncc2)OC1(C)C [BSIH, (E)-N’-(2-(4,4,5,5-tetramethyl-1,3,2-dioxaborolan-2-yl)benzylidene)isonicotinohydrazide]
cytoprotection against paraquat damage (ARPE-19 cells [2]): failed to protect cells from paraquat damage; also recorded: lack of cytoprotection
intact prochelator at equilibrium [8]: 80%
stability in plasma ([9]; 10 h incubation in plasma): little degradation
SIH generated from peroxide activation [10]: 51%
cytotoxicity [6]: non-toxic

INH at equilibrium ([5]; 500 μM in D2O, 5% DMSO-d6, 1 h equilibration): 15%
hydrolysis equilibrium constant K [7]: (1.1 ± 0.1) × 10^−5 M
fold improved hydrolytic stability compared to BSIH [7]: 1.3 fold
SMILES: COc1ccc(B2OC(C)(C)C(C)(C)O2)c(/C=N/NC(=O)c2ccncc2)c1 [(p-OMe)BSIH, (E)-N’-(5-methoxy-2-(4,4,5,5-tetramethyl-1,3,2-dioxaborolan-2-yl)benzylidene)isonicotinohydrazide]
concentration effective for cytoprotection (ARPE-19 cells [3]; [13]): 25 µM
increase in H2O2-dependent conversion rate relative to the m-Cl compound [11]: ~5 fold

SMILES: Oc1ccccc1/C=N/NC(=S)Nc1ccccc1 [SPTH, (E)-2-(2-hydroxybenzylidene)-N-phenylhydrazine-1-carbothioamide]
calcein fluorescence upon addition of chelator [1]: failed to fully restore calcein emission
cytoprotection against paraquat-induced cell death (ARPE-19 cells [2]): ~ 40%

SMILES: C/C(=N\NC(=O)c1ccncc1)c1ccccc1O [HAPI, (E)-N’-(1-(2-hydroxyphenyl)ethylidene)isonicotinohydrazide, reference compound]
cytoprotection against paraquat-induced cell death (ARPE-19 cells [2]): ~ 40%

solubility [4]: ≥ 300 µM
SMILES: COc1ccc(/C=N/NC(=O)c2cccnc2)c(B2OC(C)(C)C(C)(C)O2)c1 [(m-OMe)BSNH, (E)-N’-(4-methoxy-2-(4,4,5,5-tetramethyl-1,3,2-dioxaborolan-2-yl)benzylidene)nicotinohydrazide]

solubility [4]: ≥ 300 µM
SMILES: COc1ccc(/C=N/NC(=O)c2cccnc2)c(O)c1 [(m-OMe)SNH, (E)-N’-(2-hydroxy-4-methoxybenzylidene)nicotinohydrazide]
calcein fluorescence upon addition of chelator [1]: more than 90%

SMILES: O=C(O)CN(CC(=O)O)Cc1cc2c(cc1O)Oc1cc(O)c(CN(CC(=O)O)CC(=O)O)cc1C21OC(=O)c2ccccc21 [Calcein]
pFe [12]: 20.3

SMILES: O=C(N/N=C/c1ccccc1O)c1ccncc1 [SIH, (E)-N’-(2-hydroxybenzylidene)isonicotinohydrazide]
cytoprotection against paraquat-induced cell death (ARPE-19 cells [2]): ~ 40%
stability in buffer ([9]; buffer at pH 7.4): remains intact
stability in cell culture media and plasma ([9]; cell culture media and plasma): degrades within hours

UV-Vis spectrum over time in PBS buffer ([7]; PBS buffer, Figure S3): remains unchanged over time
SMILES: COc1ccc(/C=N/NC(=O)c2ccncc2)cc1B1OC(C)(C)C(C)(C)O1 [(m-OMe)BIIH, (E)-N’-(4-methoxy-3-(4,4,5,5-tetramethyl-1,3,2-dioxaborolan-2-yl)benzylidene)isonicotinohydrazide]
cytoprotection from peroxide damage (ARPE-19 cells [3]; [13]): lack of cytoprotection
hydrolysis products by 1H NMR upon dilution in D2O ([5]; 500 μM in D2O, 5% DMSO-d6): no additional peaks corresponding to potential hydrolysis products were observed

SMILES: CC1(C)OB(c2ccccc2/C=N/NC(=S)Nc2ccccc2)OC1(C)C [BSPTH, (E)-N-phenyl-2-(2-(4,4,5,5-tetramethyl-1,3,2-dioxaborolan-2-yl)benzylidene)hydrazine-1-carbothioamide]
cytoprotection against paraquat damage (ARPE-19 cells [2]): lack of cytoprotection
cytoprotection from peroxide damage (ARPE-19 cells [3]; [13]): modest cellular protection

Reference: PMC6314015 (Bioorganic & medicinal chemistry, 2018)
